KCNQ1 inh: blocks the human KCNQ1 potassium channel | AID 2642 | hit rate 1.3% among 310,000 | B-score at 10 µM | CHO-K1 KCNQ1, FluxOR thallium flux fluorescence; active compounds read high | P51787;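 active = compounds whose thallium flux B-score, printed positive for inhibition, exceeds three library SD while starting fluorescence stays within three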;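 note: channel opened by potassium depolarization with thallium stimulus after 20 min compound exposure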
Kir21 inh: inhibitors of mouse Kir2.1 inward-rectifier potassium channel; AID 1672; B-score at 10 µM; HEK293-Kir2.1, FluxOR thallium flux fluorescence; active compounds read low; hit rate 0.85% among 310,000;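 active = fluorescence ratio B-score at or below minus 3 SD of library scores, with starting-brightness B-score within 2 SD, cut at about -4.2 in these data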;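 note: channel flux triggered by added potassium and thallium sulfate stimulus; B-score of peak minus minimum fluorescence over baseline after thallium stimulus; more negative B-score means stronger Kir2.1 block with less thallium influx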
KCNK9 inh: blocks the human KCNK9 two-pore domain potassium channel; B-score at 10 µM; Q9NPC2; AID 488922; hit rate 1.2% among 310,000; HEK293 KCNK9, FluxOR thallium flux fluorescence; active compounds read low;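 active = ratio B-score over 3 SD below the library mean, with starting fluorescence within 5 SD of its mean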;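 note: negative B-score means less thallium flux so channel inhibition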
hERG protect: shields human hERG channel from block by proarrhythmic agents; activation (rescue from dofetilide block), less the hit threshold, % at 10 µM; Q12809; hit rate 0.51% among 310,000; CHO-hERG, FluxOR thallium flux, dofetilide IC70 present;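 active = activation above the mean of controls blocked by dofetilide plus 5 SD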;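 note: thallium influx through hERG after potassium depolarization seen as dye fluorescence rise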
KCNK3 block: human KCNK3 channel inhibition, primary screen. O14649. CHO-KCNK3 thallium flux, FluxOR fluorescence; active compounds read low. B-score at 10 µM. hit rate 0.84% among 340,000;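 active = B-score under library mean minus 4 SD, starting fluorescence ratio at most library mean plus 5 SD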;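 note: more negative B-score means stronger inhibition of thallium flux through KCNK3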
KCNQ1 act: potentiates or activates the human KCNQ1 potassium channel | CHO-K1 KCNQ1, thallium flux FluxOR fluorescence; active compounds read high | P51787 | AID 2648 | hit rate 0.35% among 310,000 | B-score at 10 µM;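 active = fluorescence ratio B-score, a plate-corrected score, at least three library SD, with initial intensity B-score within 5 SD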
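System: Stable KCNQ1 CHO-K1 line | Incubation: 90 min dye loading and 20 min compound exposure, both at room temperature | Measure: Ratio B score | Medium: Assay buffer for compound exposure, DMSO matched across wells | Compound dosing: Single-concentration screen | Probe or stimulus: K+/Tl+ depolarizing stimulus | Measured by: Kinetic FluxOR fluorescence, 10 s baseline plus 110 s post-stimulus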
KCNK9 inh conf: confirmation of human KCNK9 potassium channel inhibitors; AID 492992; shares compounds with KCNK9 inh; hit rate 43% among 4,900; inhibition, % at 10 µM; HEK293 KCNK9 cells, FluxOR thallium flux fluorescence;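 active = thallium signal inhibited by more than 5 SD of the compound-free buffer control wells, on both duplicate plates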;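 note: 0% = assay buffer control wells without compound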
Kir21 sel: tests whether KCNK9 modulators also affect mouse Kir2.1; hit rate 4% among 4,900; inhibition, % at 10 µM; Kir2.1 cells, FluxOR thallium flux fluorescence; shares compounds with KCNK9 inh;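 active = thallium signal drop more than 5 SD beyond the mean of the no-compound control wells, seen in both duplicate plates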;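 note: signal is fluorescence rise after thallium addition divided by baseline fluorescence; plate controls were assay buffer only for no effect and full block by chlorpromazine control for full effect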
HEK293 Tl ctr: second check of KCNK9 modulator effects in non-induced HEK293 cells; shares compounds with KCNK9 inh; FluxOR thallium flux; inhibition, % at 10 µM; hit rate 40% among 4,900; AID 492997;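 active = thallium signal drop beyond 5 SD of the untreated control mean, on both duplicate plates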;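 note: plate controls were buffer only IC0 wells for no effect and SID17386958 at its maximal inhibitory level for full effect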
An asterisk follows results filed as active; i = inactive; x = no result given. Hits are enriched below; roughly 3.8% of the tested compounds scored in any of these assays.

SMILES	KCNQ1 inh	Kir21 inh	KCNK9 inh	hERG protect	KCNK3 block	KCNQ1 act	KCNK9 inh conf	Kir21 sel	HEK293 Tl ctr
CC(C)CCNC(=O)CN(C(=O)CCC(=O)Nc1nccs1)C1CCCCC1	i	-0.06	i	-3	i	i	x	x	x
Cc1ccc(S(=O)(=O)Nc2c(C)n(C)n(-c3ccccc3)c2=O)c(C)c1	i	-0.71	i	-3	i	i	x	x	x
Oc1ccc(Br)cc1-c1nc2cnccn2c1NC1CCCCC1	i	-0.49	-9.4*	-14	i	i	i	i	30%*
Cc1ccc(-c2noc(CSc3nnc(CCc4ccccc4)n3-c3ccccc3)n2)cc1	i	-2.3	-10*	-10	i	i	i	i	36%*
Fc1ccc(/C=C/c2nnc(-c3cccs3)o2)cc1	i	-0.03	-8.7*	-3	i	i	33%*	i	i
COc1ccc(NC(=S)Nc2ccccc2OC)c(OC)c1	i	1.6	i	-13	i	i	x	x	x
Cc1cc(C)cc(N(CC(=O)NC(C)(C)C)C(=O)CNC(=O)c2cccs2)c1	i	0.15	i	-5	i	i	x	x	x
O=C(COc1ccc2c(c1)CCC2)N1CCN(c2ccccc2F)CC1	i	-1.5	i	-6	i	i	i	i	i
O=C(c1cccc(C(F)(F)F)c1)N1CCOC12CCN(c1ncc(C(F)(F)F)cc1Cl)CC2	i	-2.5	i	-10	i	i	i	i	i
COC(=O)c1sccc1NC(=S)N1CCCCC1C (centres undefined)	i	0.04	i	-14	i	i	i	i	i
Cc1cc(C)c2c3c(c(-c4ccccc4)n2n1)c(=O)n(C)c(=O)n3C	x	x	x	x	i	x	x	x	x
CCOC(=O)C1CCN(C(=O)c2oc3ccc(S(=O)(=O)N4CC(C)CC(C)C4)cc3c2C)CC1 (centres undefined)	i	0.41	i	-6	i	i	i	i	i
Cc1nn(-c2ccccc2)c(N)c1Sc1cccc([N+](=O)[O-])c1	i	0.55	-13*	-9	i	i	66%*	i	29%*
Cc1ccc(S(=O)(=O)N(C)C)cc1-n1c(SCC(=O)Nc2ccc(F)cc2)nc2ccccc2c1=O	i	2	-9.7*	-6	i	i	50%*	i	24%*
COc1ccc(-c2nn(C)c(=O)c3ccccc23)cc1CNC(=O)NC1CCCCC1	i	-0.03	i	-9	x	i	x	x	x
COc1cccc(CN2CCN(Cc3cccc(Oc4ccccc4)c3)CC2)c1OC	i	-1.5	i	-10	i	i	i	i	i
N#Cc1nc(COc2ccc(F)cc2)oc1N1CCCCC1	i	-0.32	i	-14	i	i	i	i	i
CCn1nc(C)c(NC(=O)c2cnn3c(C(F)F)cc(-c4ccccc4)nc23)c1C	i	0.16	i	-13	i	i	x	x	x
CCn1c(SCC(=O)c2cc(C)ccc2C)nc2cc(S(=O)(=O)N3CCOCC3)ccc21	i	-2.6	i	-15	i	i	i	i	i
c1ccc(OCc2noc(CN3CC[C@@H]4CCCC[C@H]4C3)n2)cc1	i	1.6	i	-10	i	i	x	x	x
NS(=O)(=O)c1ccc(NC(=S)Nc2ccn(Cc3cccc4ccccc34)n2)cc1	i	-1.1	i	-4	i	i	i	i	i
Cc1cc(OCC(=O)Nc2ccc(CN3CCOCC3)cc2)c2c(C)c(C)c(=O)oc2c1	i	-0.61	i	-4	i	i	x	x	x
CC1CCCCN1C(=O)CSc1nc(C2CC2)nc2c1cnn2-c1ccccc1 (centres undefined)	i	1.3	-11*	-10	i	i	56%*	i	i
CCCCNS(=O)(=O)c1ccc2nc(-c3cccnc3)cc(C(=O)NCCOC)c2c1	i	-1.2	i	-5	i	i	x	x	x
CCn1c(=NC(=O)CSC(C)=O)sc2cc(OC)ccc21	i	0.17	-14*	-7	i	i	60%*	i	32%*
SMILES	KCNQ1 inh	Kir21 inh	KCNK9 inh	hERG protect	KCNK3 block	KCNQ1 act	KCNK9 inh conf	Kir21 sel	HEK293 Tl ctr
CC1Cc2ccccc2N1C(=O)CO/N=C/c1ccc(OC(F)F)cc1 (centres undefined)	i	-0.33	i	-7	i	i	i	i	i
CC1CN(C(C)C)C(C)CC1OC(=O)c1ccccc1 (centres undefined)	i	-0.79	i	-2	i	i	x	x	x
C(=C\c1ccco1)/C1=NN(c2ccccc2)C(c2ccco2)C1 (centres undefined)	i	-2.1	i	-15	i	i	x	x	x
COC(=O)c1cc(NC(=O)Cn2c(=O)oc3ccccc32)cc(C(=O)OC)c1	i	0.51	i	-3	i	i	x	x	x
CCOC(=O)N1CCN(S(=O)(=O)c2ccc3c4c(cccc24)C(=O)N3)CC1	i	0.47	i	-9	i	i	x	x	x
C=CCNC(=O)NC(=O)COC(=O)/C(C#N)=C/c1cc(C)n(CCC(C)C)c1C	i	-0.11	i	-5	i	i	x	x	x
Cc1cc(NC(=O)c2ccccc2C)n(-c2cccc(F)c2)n1	i	-0.47	i	-7	i	i	x	x	x
OC(CSc1c(Cl)cccc1Cl)CN1CCN(c2ccc(F)cc2)CC1 (centres undefined)	i	-1.3	i	-23	i	i	i	i	i
Cc1ccc(/C=C/C(O)=C2/C(=O)N(C)C3(C)CC2c2ccccc2O3)cc1 (centres undefined)	i	2	-8.3*	-10	i	i	52%*	i	42%*
CCOC(=O)N1CCC(NC(=O)CC2C(=O)NCCN2Cc2ccccc2)CC1 (centres undefined)	i	-0.46	i	-9	i	i	x	x	x
Cc1ccc(-c2noc(CSc3nnc(Cc4ccccc4)n3-c3ccc(Cl)cc3)n2)cc1	i	-1.3	i	-10	i	i	i	i	31%*
CN(c1ccccc1)S(=O)(=O)c1cccc(NC(=O)CSc2ncc(C(F)(F)F)cc2Cl)c1	7*	-0.35	-8.9*	-4	i	i	42%*	i	30%*
CC(C)c1ccc(-n2c(-c3ccccc3)c[n+]3c2CCc2ccccc2-3)cc1	i	-14*	-16*	-49	i	i	72%*	75%*	32%*
